Laboratory results reported in PubChem BioAssay AID540337 (Southern Research Specialized Biocontainment Screening …, 2011).
pIC50: −log10 of the molar value. Activity calls are given as the source filed them.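 The calls were made as follows: active = at least 50% inhibition of virus-induced cell damage; inactive = the rest.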

The compounds below were run on HEp-2 RSV Long CPE inhibition, luminescence (assay: RSV-induced cytopathic effect inhibitors, dose response, cell-based, synthesized compounds, set 12, CPE (AID 540337)).
Procedure, shortened: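 Assay system: HEp-2 cells infected with RSV strain Long; Schedule: 6 d at 37 °C; Detection: luminescent CPE read-out; Controls: uninfected cell-only wells and virus-infected wells without compound; Replication: triplicate.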

Row | IC50 | pIC50 | SMILES
1 | > 50 µM (inactive) | – | COCCCNC(=O)c1ccc(Cn2c(=O)c3ccccc3n(CCc3ccc(C(F)(F)F)cc3)c2=O)cc1
2 | > 50 µM (inactive) | – | COCCCNC(=O)c1ccc(Cn2c(=O)c3ccccc3n(CCc3ccc(C)cc3)c2=O)cc1
3 | > 50 µM (inactive) | – | COCCCNC(=O)c1ccc(Cn2c(=O)c3ccccc3n(CCc3ccc(Br)cc3)c2=O)cc1

More lines, now with the values behind:

Row | SMILES | IC50 | pIC50
4 | COCCCNC(=O)c1ccc(Cn2c(=O)c3ccccc3n(CC3CCCCC3)c2=O)cc1 | > 50 µM (inactive) | –
5 | COCCCNC(=O)c1ccc(Cn2c(=O)c3ccccc3n(Cc3ccccn3)c2=O)cc1 | > 50 µM (inactive) | –
6 | COCCCNC(=O)c1ccc(Cn2c(=O)c3ccccc3n(Cc3ccc(C)cc3)c2=O)cc1 | – | 5.60
7 | COCCCNC(=O)c1ccc(Cn2c(=O)c3ccccc3n(Cc3cccnc3)c2=O)cc1 | > 50 µM (inactive) | –
